Measurements: article PMC8296307 (Epilepsy research, 2021)
Like-named read-outs stand apart in the source and are kept apart here.

Assays:
[1] = target: T1, m5-HT2A (Mus musculus, UniProt P35363); experiment: Radioligand competition binding, [3H]Ketanserin, m5-HT2A in HEK293 membranes
[2] = target: T2, h5-HT2C-INI (Homo sapiens, UniProt P28335); type: binding; conditions: [3H]Mesulergine, one-site fit Ki
T2 sequence (P28335 33-458): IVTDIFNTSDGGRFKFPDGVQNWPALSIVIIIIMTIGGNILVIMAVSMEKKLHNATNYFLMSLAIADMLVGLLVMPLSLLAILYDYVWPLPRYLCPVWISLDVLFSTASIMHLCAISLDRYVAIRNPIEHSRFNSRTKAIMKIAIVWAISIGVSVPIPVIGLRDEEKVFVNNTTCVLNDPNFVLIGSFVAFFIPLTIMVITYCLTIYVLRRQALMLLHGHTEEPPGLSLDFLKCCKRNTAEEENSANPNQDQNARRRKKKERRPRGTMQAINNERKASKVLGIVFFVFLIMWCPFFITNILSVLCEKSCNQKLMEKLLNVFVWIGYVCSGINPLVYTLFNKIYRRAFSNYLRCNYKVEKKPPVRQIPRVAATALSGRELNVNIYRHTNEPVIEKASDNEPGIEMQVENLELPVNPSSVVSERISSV

[3] = target: T3, m5-HT2C-VNV (Mus musculus, UniProt P34968, I157V/I161V); type: binding
T3 sequence (P34968 33-459 I157V/I161V): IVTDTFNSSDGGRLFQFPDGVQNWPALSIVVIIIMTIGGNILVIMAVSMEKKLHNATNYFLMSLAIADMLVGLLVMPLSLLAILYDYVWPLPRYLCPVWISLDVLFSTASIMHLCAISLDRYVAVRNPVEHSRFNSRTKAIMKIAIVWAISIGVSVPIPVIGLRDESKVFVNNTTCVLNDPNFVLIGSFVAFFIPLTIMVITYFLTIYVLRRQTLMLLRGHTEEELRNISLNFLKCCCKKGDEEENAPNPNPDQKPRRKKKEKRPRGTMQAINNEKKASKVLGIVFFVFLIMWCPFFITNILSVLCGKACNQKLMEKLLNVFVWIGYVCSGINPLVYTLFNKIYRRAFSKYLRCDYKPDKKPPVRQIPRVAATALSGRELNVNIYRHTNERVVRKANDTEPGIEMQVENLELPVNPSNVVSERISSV

[4] = target: h5-HT2A (Homo sapiens, UniProt P28223); experiment: 5-HT2AR-mediated phosphoinositide hydrolysis, h5-HT2A in HEK293 cells; type: cell-based; conditions: relative to 5-HT
[5] = target: T1, m5-HT2A; experiment: 5-HT2AR-mediated phosphoinositide hydrolysis, m5-HT2A in HEK293 cells; type: cell-based
[6] = target: T2, h5-HT2C-INI; experiment: 5-HT2CR-mediated phosphoinositide hydrolysis, h5-HT2C-INI in HEK293 cells; type: cell-based; conditions: for agonist efficacy: relative to 5-HT
[7] = target: T3, m5-HT2C-VNV; experiment: 5-HT2CR-mediated phosphoinositide hydrolysis, m5-HT2C-VNV in HEK293 cells; type: cell-based; conditions: for agonist efficacy: relative to 5-HT
[8] = test system: C57BL/6J mice; experiment: DOI-elicited head-twitch response; type: in vivo, mouse; conditions: for HTR (mean count): 10-minute session
Method in brief: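 C57BL/6J mice were acclimated to the testing room for ≥60 min. They then received s.c. vehicle (Milli-Q water) or test compound (1, 3 or 5.6 mg/kg), followed 10 min later by s.c. 5-HT2R agonist challenge (1.0 mg/kg). After a further 10 min, mice were placed in the open field for a 10-min session. Head twitches (rapid, discrete head jerks) were counted with a tally counter by an observer blind to treatment.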

[9] = test system: juvenile Fmr1 knockout mice; conditions: ref Armstrong et al., 2020; cited from earlier work
[10] = test system: juvenile Fmr1 knockout mice; experiment: Audiogenic seizures; type: in vivo, mouse; conditions: for lethality: vehicle 60%; for seizure prevalence (TCS): vehicle 70%; for mean WRJ duration (± SD): vehicle 10 (±5)
[11] = test system: C57BL/6J mice; experiment: Head-twitch response; type: in vivo, mouse; conditions: vehicle 2.6
[12] = test system: C57BL/6J mice; experiment: Locomotor activity in open field; type: in vivo, mouse
[13] = steady-state clinical dosing of 10 mg twice daily in monkeys; ref FDA briefing document NDA22529; cited from earlier work
[14] = phosphoinositide hydrolysis, mean
[15] = phosphoinositide hydrolysis, mean (95% CI)
[16] = lorcaserin 5.6 mg/kg with M100907 0.03 mg/kg pretreatment
[17] = 30 mg/kg i.p., 30 min before test

T1 sequence (P35363 whole entry): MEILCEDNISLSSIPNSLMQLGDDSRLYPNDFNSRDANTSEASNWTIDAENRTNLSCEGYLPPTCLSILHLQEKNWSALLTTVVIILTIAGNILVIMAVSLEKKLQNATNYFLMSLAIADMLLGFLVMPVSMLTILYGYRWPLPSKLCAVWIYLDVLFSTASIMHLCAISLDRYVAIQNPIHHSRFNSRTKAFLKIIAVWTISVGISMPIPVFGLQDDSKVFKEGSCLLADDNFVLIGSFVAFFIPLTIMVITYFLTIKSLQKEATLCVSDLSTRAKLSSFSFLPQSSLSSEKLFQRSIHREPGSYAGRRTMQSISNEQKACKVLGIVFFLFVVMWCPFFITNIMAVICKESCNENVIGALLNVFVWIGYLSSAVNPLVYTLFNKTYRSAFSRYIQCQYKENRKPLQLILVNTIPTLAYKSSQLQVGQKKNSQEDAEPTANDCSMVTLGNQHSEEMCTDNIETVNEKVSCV
h5-HT2A, sequence (P28223 whole entry): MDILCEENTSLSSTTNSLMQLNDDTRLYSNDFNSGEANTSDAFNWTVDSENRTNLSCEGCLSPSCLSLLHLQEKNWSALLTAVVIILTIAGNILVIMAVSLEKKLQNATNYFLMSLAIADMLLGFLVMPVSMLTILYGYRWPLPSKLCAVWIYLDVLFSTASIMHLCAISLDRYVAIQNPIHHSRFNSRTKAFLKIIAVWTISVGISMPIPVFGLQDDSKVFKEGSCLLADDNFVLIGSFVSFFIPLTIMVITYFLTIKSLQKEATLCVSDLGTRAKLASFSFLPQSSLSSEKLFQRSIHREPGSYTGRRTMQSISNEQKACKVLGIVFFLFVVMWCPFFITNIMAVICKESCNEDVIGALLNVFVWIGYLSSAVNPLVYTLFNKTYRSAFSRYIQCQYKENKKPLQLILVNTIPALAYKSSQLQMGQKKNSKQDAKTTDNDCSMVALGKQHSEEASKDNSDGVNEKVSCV

COc1cc(CC(C)N)c(OC)cc1I (racemic) [DOI, (±)-2,5-dimethoxy-4-iodoamphetamine]
Ki ([1]; [3H]Ketanserin, one-site fit Ki, mean): 0.033 µM
pKi (95% CI) ([1]; [3H]Ketanserin, one-site fit Ki, mean (95% CI)): 7.48 (7.54 to 7.42)
pKi (95% CI) at the high-affinity site ([1]; two-site fit Ki model): 8.01 (8.70 to 7.64)
pKi (95% CI) at the low-affinity site ([1]; two-site fit Ki model): 7.02 (7.32 to 6.30)
Ki ([2]; mean): 0.096 µM
pKi (95% CI) ([2]; mean (95% CI)): 7.02 (7.11 to 6.93)
Ki ([3]; [3H]Mesulergine, one-site fit Ki, mean): 0.065 µM
pKi (95% CI) ([3]; [3H]Mesulergine, one-site fit Ki, mean (95% CI)): 7.19 (7.28 to 7.10)
agonist efficacy [4]: full efficacy h5-HT2AR agonist activity
EC50 [5, 14]: 0.001 µM
pEC50 (95% CI) [5, 15]: 9.00 (9.44 to 8.57)
agonist efficacy ([5]; relative to 5-HT): full efficacy m5-HT2AR agonist activity
EC50 [6, 14]: 0.0041 µM
pEC50 (95% CI) [6, 15]: 8.39 (8.76 to 8.04)
agonist efficacy [6]: full agonists
EC50 [7, 14]: 0.008 µM
pEC50 (95% CI) [7, 15]: 8.10 (8.41 to 7.80)
agonist efficacy [7]: full agonists
HTR (mean count) ([8]; DOI 1 mg/kg s.c. alone): 37.6
more HTRs than SB242084 plus lorcaserin ([8]; DOI 1 mg/kg vs SB242084 plus lorcaserin 3 mg/kg): 5 fold

CN(C)[C@H]1CCc2c(cccc2-c2ccccc2F)C1 [FPT, (S)-5-(2’-Fluorophenyl)-N,N-dimethyl-1,2,3,4-tetrahydronaphthalen-2-amine]
prevention of AGSs [9]: completely prevents AGSs

O=C(c1ccc(F)cc1)C1CCN(CCn2c(=O)[nH]c3ccccc3c2=O)CC1 [Ketanserin]
Ki ([1]; pKi (95% CI), [3H]Ketanserin, one-site fit Ki, mean (95% CI)): 0.00269 µM

C[C@H]1CNCCc2ccc(Cl)cc21 [Lorcaserin]
Ki ([1]; Ki, [3H]Ketanserin, one-site fit Ki, mean): 4.46 µM
Ki [3]: 0.741 µM
EC50 ([5]; EC50, phosphoinositide hydrolysis, mean): 0.212 µM
Emax ([5]; HEK293): 84.6%
EC50 ([5]; pEC50 (95% CI), phosphoinositide hydrolysis, mean (95% CI)): 0.209 µM
agonist efficacy [6]: full agonists
EC50 [7]: 0.0158 µM
agonist efficacy [7]: full agonists
lethality ([10]; 1 mg/kg i.p.): 67%
seizure prevalence (TCS) ([10]; 1 mg/kg i.p.): 83%
lethality ([10]; 3 mg/kg i.p.): 28%
seizure prevalence (TCS) ([10]; 3 mg/kg i.p.): 56%
attenuation of AGS lethality ([10]; 3 mg/kg, relative to vehicle, not significant (P=0.06)): 32%
attenuation of AGS prevalence ([10]; 3 mg/kg, relative to vehicle, not significant (P=0.5)): 14%
mean WRJ duration (± SD) ([10]; 5.6 mg/kg alone): 19 (±12) seconds
lethality ([10]; 5.6 mg/kg i.p.): 78%
seizure prevalence (TCS) ([10]; 5.6 mg/kg i.p.): 94%
mean WRJ duration (± SD) ([10]; 5.6 mg/kg in combination with M100907 0.03 mg/kg): 20 (±14) seconds
mean TCS onset latency (± SD) ([10]; 5.6 mg/kg, vehicle 41 (±8)): 58 (±21) seconds
lethality ([10]; 10 mg/kg i.p.): 78%
seizure prevalence (TCS) ([10]; 10 mg/kg i.p.): 89%
effect on WRJ latency ([10]; 1, 3, 5.6, 10 mg/kg): did not affect WRJ latency
prevention of AGSs ([10]; 1-10 mg/kg i.p.): ineffective at preventing AGSs
lethality [10, 16]: 50%
seizure prevalence (TCS) [10, 16]: 90%
behaviours observed in treated animals ([10]; some animals that received lorcaserin): purposeless oral movements
HTR (mean count) ([11]; 3 mg/kg s.c. alone): 4.1
HTR (mean count) ([11]; lorcaserin 3 mg/kg with SB242084 0.5 mg/kg s.c.): 7
HTR (mean count) ([11]; lorcaserin 3 mg/kg with SB242084 1 mg/kg s.c.): 6.3
HTR (mean count) ([8]; lorcaserin 3 mg/kg plus DOI 1 mg/kg): 44.1
HTR (mean count) ([8]; lorcaserin 5.6 mg/kg plus DOI 1 mg/kg): 44.9
effect on locomotor activity ([12]; 3 mg/kg s.c. alone, relative to vehicle (P<0.0001)): significantly reduced locomotor activity
effect on locomotor activity ([12]; lorcaserin 3 mg/kg combined with SB242084 0.5 mg/kg, relative to vehicle (P=0.0003)): significantly enhanced locomotor activity
brain concentrations [13]: ~ 1.7 μM

COc1cccc([C@H](O)C2CCN(CCc3ccc(F)cc3)CC2)c1OC [M100907]
lethality ([10]; 0.03 mg/kg i.p. alone): 88%
seizure prevalence (TCS) ([10]; 0.03 mg/kg i.p. alone): 100%

Cc1cccc(C#Cc2ccccc2)n1 [MPEP, 2-methyl-6-(phenylethynyl)pyridine]
lethality [10, 17]: 12%
seizure prevalence (TCS) [10, 17]: 12%
mean latency (± SD) to first episode of WRJ ([10]; 30 mg/kg, vehicle 36 (±11)): 160 (±19) seconds

CN1C[C@@H](NS(=O)(=O)N(C)C)C[C@@H]2c3cccc4c3c(cn4C)C[C@H]21 [Mesulergine]
Ki [3]: 0.00339 µM

Cc1cc2c(cc1Cl)N(C(=O)Nc1ccc(Oc3cccnc3C)nc1)CC2 [SB242084]
effect on lorcaserin (3 mg/kg) reduced locomotor activity ([12]; SB242084 0.5 mg/kg and 1 mg/kg s.c.): overturned
